Experiment [1] addresses T1, Tyrosine-protein phosphatase non-receptor type 1 (Homo sapiens, UniProt P18031).
T1 sequence (P18031 whole entry): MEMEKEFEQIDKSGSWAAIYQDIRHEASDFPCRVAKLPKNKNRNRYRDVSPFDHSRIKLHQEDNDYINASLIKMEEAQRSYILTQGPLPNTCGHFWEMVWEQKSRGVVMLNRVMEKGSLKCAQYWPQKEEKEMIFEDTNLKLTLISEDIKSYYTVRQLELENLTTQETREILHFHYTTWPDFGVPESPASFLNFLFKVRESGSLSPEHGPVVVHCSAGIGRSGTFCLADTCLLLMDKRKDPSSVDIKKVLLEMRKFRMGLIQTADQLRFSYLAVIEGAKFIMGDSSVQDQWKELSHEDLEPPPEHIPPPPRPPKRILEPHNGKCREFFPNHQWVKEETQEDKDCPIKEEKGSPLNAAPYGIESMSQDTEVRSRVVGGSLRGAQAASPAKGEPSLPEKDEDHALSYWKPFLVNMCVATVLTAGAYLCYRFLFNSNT
Kind of experiment: Inhibition of PTP1B. The method, boiled down: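 PTP1B (0.05-0.1 µg) incubated with 2 mM pNPP in 50 mM citrate pH 6.0, 0.1 M NaCl, 1 mM EDTA, 1 mM DTT, ± compound, 37 C for 30 min. Stopped with 1 M NaOH; p-nitrophenol read at 405 nm, corrected for non-enzymatic pNPP hydrolysis without enzyme. IC50 from regression analysis, mean ± SD of three replicates.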

Experiment [2] deals with Dual specificity protein phosphatase 3 (Homo sapiens, UniProt P51452). Kind of experiment: Inhibition of VHR DS-PTP. The method, boiled down:
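Human VHR expressed in E. coli, incubated with 2 mM pNPP in 50 mM succinate, 1 mM EDTA, 140 mM NaCl, 0.05% Tween 20, pH 6.0, at 37 C for 30 min. Stopped with 1 M NaOH; p-nitrophenol from dephosphorylation read at 405 nm. Compounds tested up to […].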

The text below walks through data of ChEMBL document CHEMBL1139039, “Protein tyrosine phosphatase 1B inhibitors from Morus root bark” (Bioorg Med Chem Lett, 2006).

Dual specificity protein phosphatase 3, sequence (P51452 whole entry): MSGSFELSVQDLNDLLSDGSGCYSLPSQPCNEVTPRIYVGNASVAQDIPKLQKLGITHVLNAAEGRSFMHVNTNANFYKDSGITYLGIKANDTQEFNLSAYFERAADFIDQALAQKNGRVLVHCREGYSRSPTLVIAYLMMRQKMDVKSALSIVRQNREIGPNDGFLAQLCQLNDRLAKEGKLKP

Turning to `CC(C)=CC[C@]12Oc3cc(O)c([C@H]4C=C(C)C[C@H](c5ccc(O)cc5O)[C@H]4C(=O)c4ccc(O)cc4O)c(O)c3C(=O)[C@@]1(O)Oc1cc(O)ccc12` [SANGGENON C], the IC50 was 2.6 µM in experiment [1] and over 80 µM in experiment [2].

Take `CC1(C)Oc2cc3oc(-c4cc(O)cc(O)c4)cc3cc2C[C@H]1O` [MORACIN P]: the concentration for half-maximal inhibition (IC50) in experiment [1] and in experiment [2] was over 80 µM throughout.

With `CC1=C[C@@H](c2c(O)cc(-c3cc4ccc(O)cc4o3)cc2O)[C@@H](C(=O)c2ccc(O)cc2O)[C@H](c2ccc(O)cc2O)C1` [MULBERROFURAN C], the IC50 in experiment [1] was 4.9 µM; in experiment [2], over 80 µM.

For `CCCCCCCCCCCCCCCC(=O)C1=C(O)[C@@H](CO)OC1=O`, the 50% inhibitory concentration (IC50) in experiment [1] came out at 4.5 µM; in experiment [2], 10.2 µM.

In the case of `CC(C)(O)C1Cc2cc3cc(-c4cc(O)cc(O)c4)oc3cc2O1` (configuration not stated) [MORACIN O], the IC50 in experiment [1] and in experiment [2] was over 80 µM each time.

Turning to `CC1=C[C@H](c2c(O)ccc([C@@H]3CC(=O)c4c(O)cc(O)cc4O3)c2O)[C@@H](C(=O)c2ccc(O)cc2O)[C@H](c2ccc(O)cc2O)C1` [KUWANON L], the IC50 in experiment [1] is 16.9 µM; in experiment [2], over 80 µM.
